Assay outcomes: PubChem BioAssay, NMMLSC
The list is not random: actives were taken first. Their share in the collection is about 2.5%.
ABCB1 inh: ABCB1 efflux pump inhibitors, primary screen, cell-based, multiplex, flow cytometry, ABCG2 counter-screen; hit rate 0.067% among 190,000; CCRF-Adr cells, JC-1 efflux; inhibition, % at 6.6 µM; ATP-dependent translocase ABCB1 (Homo sapiens), P08183; in the data active = inhibition above about 40%;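 also: 0% = vehicle and 100% = reference inhibitor; higher value means more JC-1 retained so stronger ABCB1 efflux block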
ABCG2 inh: ABCG2 efflux pump inhibitors, primary screen, multiplex with ABCB1, IgMXP3 cells, flow cytometry; JC-1 efflux; inhibition, % at 6.6 µM; hit rate 0.1% among 190,000;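 active = inhibition above 80%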;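 also: 0% = DMSO and 100% = nicardipine control wells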
Target sequence (Q9UNQ0 whole entry, looked up): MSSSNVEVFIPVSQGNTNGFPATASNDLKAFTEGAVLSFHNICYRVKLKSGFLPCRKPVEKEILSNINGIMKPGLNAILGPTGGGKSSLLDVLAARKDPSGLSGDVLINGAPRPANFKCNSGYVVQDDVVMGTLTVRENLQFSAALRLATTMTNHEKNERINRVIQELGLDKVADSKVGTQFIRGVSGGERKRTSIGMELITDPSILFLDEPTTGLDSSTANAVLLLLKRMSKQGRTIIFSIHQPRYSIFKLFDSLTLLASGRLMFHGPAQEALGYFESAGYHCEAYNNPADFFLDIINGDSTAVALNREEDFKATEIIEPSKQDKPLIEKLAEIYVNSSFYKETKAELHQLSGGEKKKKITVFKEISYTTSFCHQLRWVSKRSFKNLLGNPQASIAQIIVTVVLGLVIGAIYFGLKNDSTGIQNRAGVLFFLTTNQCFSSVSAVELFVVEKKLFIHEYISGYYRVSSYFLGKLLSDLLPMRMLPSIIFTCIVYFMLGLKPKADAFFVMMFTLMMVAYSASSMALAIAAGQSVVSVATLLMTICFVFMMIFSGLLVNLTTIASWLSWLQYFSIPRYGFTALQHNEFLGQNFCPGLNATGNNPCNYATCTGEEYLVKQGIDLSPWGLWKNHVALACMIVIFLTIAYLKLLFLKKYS
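System: two drug-resistant human cell lines, ABCG2 and ABCB1; controls: nicardipine high and DMSO low controls; times: 10 min exposure at 25 °C with rotation, no wash; detection: flow cytometry of retained JC-1 fluorescence; read-out basis: percent efflux inhibition, scaled nicardipine 100% to DMSO 0%; doses: one concentration, 6.6 µM final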
Efflux pump inh: inhibitors of Candida efflux pumps in yeast, primary screen, S. cerevisiae, Nile Red, multiplex; S. cerevisiae Candida pump triplex; inhibition, % at 10 µM; hit rate 0.44% among 330,000; AID 485275, 2010;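 active = plate passing quality check with inhibition over a set limit, or well fluorescence over plate mean plus 4 SD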;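 also: Nile Red retained in pooled yeast measured as flow cytometry median fluorescence; 0% = buffer negative control and 100% = Enniatin B positive control; higher means more Nile Red kept so more efflux inhibition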
MEKK2 WT-MEK5: modulators of MEK5 binding to wildtype MEKK2, primary screen, biochemical, multiplex bead flow cytometry, Alexa488-MEK5. AID 1531, 2009. Alexa488-MEK5 binding to MEKK2 WT; actives lie on both sides. binding response (% of control), % at 10 µM. hit rate 1.1% among 290,000. Mitogen-activated protein kinase kinase kinase 2 (Homo sapiens), Q9Y2U5; in the data active = binding response below about 67% or above about 130%
MEKK2 mut-MEK5: MEK5 binding signal on mutant MEKK2 PB1, primary screen, biochemical, multiplex bead flow cytometry, Alexa488-MEK5; Alexa488-MEK5 binding to MEKK2 mutant; AID 1530, 2009; hit rate 0.35% among 290,000; percent response, % at 10 µM; in the data active = percent response above about 24%, passing the limit was not always enough
MEKK3 PB1 HTS: modulators of MEKK3-MEK5 PB1 binding, primary screen, biochemical, wildtype MEKK3, multiplex bead flow cytometry, Alexa488-MEK5; bead-based flow cytometry, Alexa488-MEK5 binding to MEKK3; actives lie on both sides; 0 = blocked by unlabeled MEK5, 100 = vehicle; AID 1529, 2009; hit rate 1.4% among 290,000; binding response (% of control), % at 10 µM; Mitogen-activated protein kinase kinase kinase 3 (Homo sapiens), Q99759;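 active = binding response more than 3 SD above or below the average of its plate-row segment, actives on both sides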;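 also: Alexa488 bead fluorescence after subtracting the streptavidin-only scavenger bead signal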
MEKK2wt confirm: modulators of MEK5 binding to wildtype MEKK2, confirmation, biochemical, single concentration, multiplex bead flow cytometry | shares compounds with MEKK3 PB1 HTS | Alexa488-MEK5 binding to MEKK2 WT; actives lie on both sides | binding response (% of control), % at 10 µM | hit rate 2.4% among 5,900 | AID 1892, 2009; in the data active = binding response below about 16% or above about 210%; inactive = in between
MEKK2mut confirm: mutant MEKK2 PB1-MEK5 binding signal retest – biochemical, single concentration, multiplex bead flow cytometry, confirmation. shares compounds with MEKK3 PB1 HTS. Alexa488-MEK5 binding to MEKK2 mutant. percent response, % at 10 µM. hit rate 2% among 5,900. AID 1893, 2009; in the data active = percent response mostly above about 71%, no sharp cut-off; inactive = mostly below about 38%;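 also: higher means compound restores mutant binding toward wildtype level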
MEKK3-MEK5 inh: MEKK3 wild-type PB1 binding to MEK5, inhibitors, confirmation, biochemical, bead multiplex flow cytometry, single concentration, wildtype. Alexa488-MEK5 binding to MEKK3; stronger effect = lower value. hit rate 1.8% among 5,900. binding response (% of control), % at 10 µM. shares compounds with MEKK3 PB1 HTS;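 active = binding response below 72% of control, or above a set upper limit, though filed actives all read lower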;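 also: 100% = DMSO only wells and 0% = binding blocked by excess unlabeled MEK5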
Cmpd fluor yeast: compound fluorescence in yeast efflux pump counter-screen; shares compounds with Efflux pump inh; S. cerevisiae AD/pABC3, flow cytometry; fluorescence ratio to DMSO, % at 10 µM; hit rate 4% among 1,700; AID 588517;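 active = fluorescence ratio to DMSO above its plate's cutoff, the plate mean ratio plus 5 SD, cut at about 210% in these data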;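 also: unstained yeast with no Nile Red so the signal is compound autofluorescence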
Mdr1 pump inh: inhibitors of Candida albicans Mdr1 efflux, confirmation, flow cytometry, singleplex, Cherry Pick1 set; shares compounds with Efflux pump inh; S. cerevisiae AD/CaMDR1, Nile Red efflux; inhibition, % at 10 µM; hit rate 1% among 1,700; AID 588518, 2011; in the data active = inhibition above about 26%;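 also: 0% = DMSO vehicle and 100% = reference inhibitor; higher means more Nile Red retained so more efflux inhibition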
CaCdr2 efflux inh: inhibitors of Candida albicans Cdr2 efflux pump, confirmation, S. cerevisiae AD/CaCDR2, flow cytometry, cherry pick 1, singleplex; shares compounds with Efflux pump inh; Nile Red retention; Nile Red retention ratio vs DMSO, % at 10 µM; hit rate 4% among 1,700; AID 588520, 2011; in the data active = Nile Red retention ratio vs DMSO above about 190%;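 also: higher ratio means more blocking of Cdr2 efflux of the dye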
Cdr1 pump inh: inhibitors of Candida albicans Cdr1 efflux pump, confirmation, S. cerevisiae AD/CaCDR1, flow cytometry, cherry pick 1, singleplex. inhibition, % at 10 µM. hit rate 1% among 1,700. shares compounds with Efflux pump inh. AID 588522, 2011. Nile Red efflux;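 active = inhibition above the screen-wide mean plus twice its standard deviation, cut at about 32% in these data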
* marks the source's active call; other numbers are inactive results; . = no result given; + = active, no number; ! = a repeat was not active; [ ] = remark or other dose.

SMILES	ABCB1 inh	ABCG2 inh	Efflux pump inh	MEKK2 WT-MEK5	MEKK2 mut-MEK5	MEKK3 PB1 HTS	Cmpd fluor yeast	Mdr1 pump inh	CaCdr2 efflux inh	Cdr1 pump inh	others
O=c1[nH]c2cc3c(cc2cc1CN(Cc1ccc2c(c1)OCO2)Cc1nnnn1CC1CCCO1)OCO3 (centres undefined)	0.5	2.7	0.1	102.0	3.0	98.0	.	.	.	.
O=C1/C(=C\c2cc([N+](=O)[O-])ccc2O)SC(=S)N1Cc1ccc(Cl)cc1	.	.	0.7*	98.0	2.0	101.0	507.2*	0.9	232.0*	0.5
O=C(O)c1ccc(-c2sc(Nc3ccccc3)n[n+]2-c2ccccc2)cc1	.	.	0.4	95.0	-4.0	99.0	.	.	.	.
CCC(CC(C)(C)O)C(=O)NNC(=S)Nc1ccccc1 (centres undefined)	0.2	0.6	-0.1	85.0	-7.0	104.0	.	.	.	.
Cn1c([N+](=O)[O-])cnc1N1CCN(c2nncs2)C1=O	.	.	0.4	93.0	5.0	96.0	.	.	.	.
O=C(Nc1nnc(SCc2ccc(F)cc2)s1)c1ccc2c(c1)C(=O)N(c1ccccc1Cl)C2=O	-2.0	-3.8	0.0	96.0	-1.0	103.0	.	.	.	.
Cc1cccc(-n2c(CNC(=O)c3cccc([N+](=O)[O-])c3C)n[nH]c2=S)c1	0.3	-0.2	-0.2	98.0	-7.0	96.0	.	.	.	.
Cc1ccc2sc(N(CCCN(C)C)C(=O)c3ccc(Br)s3)nc2c1C	-0.6	-1.9	0.9*	479.0*	218.0*	140.0*	104.5	-0.1	280.2*	0.0	MEKK2wt confirm=180.0;MEKK2mut confirm=60.0;MEKK3-MEK5 inh=110.0
CN1C(=O)C(C)(C)c2cc(S(=O)(=O)N3CCCC(C(=O)NCc4ccccc4Cl)C3)ccc21 (centres undefined)	.	.	0.0	100.0	2.0	103.0	.	.	.	.
NC1=NC[C@H](Cc2ccccc2)N1CCCCC1CCCCC1	.	.	1.1*	151.0*	13.0	111.0	116.4	0.1	120.8	0.1	MEKK2wt confirm=132.0;MEKK2mut confirm=13.0;MEKK3-MEK5 inh=106.0
O=C(NC1CCN(Cc2ccccc2)CC1)C1CCCN(c2nnc(-n3cccc3)s2)C1 (centres undefined)	1.8	2.0	0.0	124.0	14.0	104.0	.	.	.	.
CCOC(=O)c1cc2sccc2n1CC(=O)c1ccc2c(c1)OCCO2	-0.2	24.3	0.5*	80.0	-7.0	88.0	101.8	-0.3	95.1	0.1
CCCCCCCCCCCCCCCCn1cc[n+](C)c1	0.0	-0.8	2.7*!	213.0*	76.0*	113.0	100.4	-0.1	110.2	-0.1	MEKK2wt confirm=148.0;MEKK2mut confirm=17.0;MEKK3-MEK5 inh=100.0
Cc1ccc(C)c(OCc2cc(C(=O)N(C)Cc3nccs3)no2)c1	.	.	-0.1	107.0	11.0	106.0	181.6	1.2	110.2	1.2
Cc1ccc(NS(=O)(=O)c2ccc(C)c(NC(=S)NCCN3CCOCC3)c2)c(C)c1	.	.	-0.1	.	.	.	.	.	.	.
COc1cccc(/C=C/C(=O)N2CC(C)OC(C)C2)c1OC (centres undefined)	.	.	1.7*	100.0	-5.0	102.0	93.5	-0.2	102.9	-0.1
Cc1ccc(NC(=O)COC(=O)c2nn(C)c(=O)c3ccccc23)cc1F	.	.	0.1	.	.	.	.	.	.	.
COc1ccc(NS(=O)(=O)c2ccc(NC(=S)NC(=O)c3cccc(F)c3)cc2)nn1	-0.1	0.5	-1.2	92.0	-1.0	75.0*[inhibitor]	.	.	.	.	MEKK2wt confirm=104.0;MEKK2mut confirm=3.0;MEKK3-MEK5 inh=104.0
CCN(CC)c1ccc2cc(-c3nc(-c4ccc(OC)cc4)cs3)c(=O)oc2c1	+	+	6.0*	232.0*	289.0*	183.0*	640.5*	0.6	731.5*	1.8	MEKK2wt confirm=52.0;MEKK2mut confirm=-44.0;MEKK3-MEK5 inh=60.0*
O=C1C(Cc2ccccc2)Nc2ncnc(N3CCN(c4ccccc4)CC3)c2N1Cc1ccc(Cl)cc1 (centres undefined)	.	.	103.9*	.	.	.	104.5	108.6*	100.7	88.6*
CCCCC(CC)Cn1c(O)c(/C=C2\C=NN=C2c2ccccc2)sc1=S (centres undefined)	-1.4	-8.8	8.3*	103.0	0.0	136.0*	101.8	0.1	126.8	0.4	MEKK2wt confirm=108.0;MEKK2mut confirm=-1.0;MEKK3-MEK5 inh=102.0
O=C(CSc1nc2ncc(Cl)cc2[nH]1)N1CCC(Cc2ccccc2)CC1	.	.	-0.3	.	.	.	.	.	.	.
CSc1ccccc1NC(=O)CSc1n[nH]c(C)c1[N+](=O)[O-]	1.1	10.5	0.1	97.0	2.0	101.0	.	.	.	.
CCCCCCCCCCC[N+](C)(C)CC/C=C1/c2ccccc2Sc2ccc(Cl)cc21	.	.	1.8*	278.0*	143.0*	97.0	146.5	1.1	259.7*	0.4	MEKK2wt confirm=195.0;MEKK2mut confirm=60.0;MEKK3-MEK5 inh=111.0
COc1ccc(NC(=O)/C(C#N)=C/c2cccnc2)c(OC)c1	.	.	0.0	95.0	-4.0	98.0	.	.	.	.
Cc1ccc(C2=NCN(c3ccc(C(=O)O)cc3)C(=S)N2)cc1	0.2	1.6	0.2	93.0	-2.0	96.0	.	.	.	.
Cc1cc(N2CCN(Cc3nc(-c4ccc(Cl)cc4)oc3C)CC2)cc(C)n1	.	.	0.5	126.0	18.0	103.0	.	.	.	.
CCO[C@@H]1OC(C(=O)Nc2ccccc2)=C[C@H](c2ccc(Br)cc2)[C@H]1CCCO	3.5	6.6	0.8*	102.0	2.0	107.0	100.0	-0.2	120.6	0.1
O=C(Nc1nc2c(s1)CN(Cc1ccccc1)CC2)C1CCC1	1.0	1.2	0.4	116.0	2.0	110.0	.	.	.	.
O=C(C[n+]1cc(-c2ccc(Cl)c(Cl)c2)n2c1CCC2)N1c2ccccc2Sc2ccccc21	0.6	1.5	4.3*	221.0*	55.0*	97.0	105.0	-0.1	107.8	-0.3	MEKK2wt confirm=146.0;MEKK2mut confirm=18.0;MEKK3-MEK5 inh=86.0
